The source made the active and inactive calls. No cut-off for these calls is given here.
Experiments:
[1] = target: T1, TGF-beta receptor type-1 (Rattus norvegicus) (UniProt P80204); experiment: Inhibition of TGFbeta1 receptor in TGFbeta1-stimulated Sprague-Dawley rat cardiac fibroblasts assessed as reduction in fibronectin expression at 50 uM measured after 12 hrs by Western blot analysis
T1 sequence (whole entry): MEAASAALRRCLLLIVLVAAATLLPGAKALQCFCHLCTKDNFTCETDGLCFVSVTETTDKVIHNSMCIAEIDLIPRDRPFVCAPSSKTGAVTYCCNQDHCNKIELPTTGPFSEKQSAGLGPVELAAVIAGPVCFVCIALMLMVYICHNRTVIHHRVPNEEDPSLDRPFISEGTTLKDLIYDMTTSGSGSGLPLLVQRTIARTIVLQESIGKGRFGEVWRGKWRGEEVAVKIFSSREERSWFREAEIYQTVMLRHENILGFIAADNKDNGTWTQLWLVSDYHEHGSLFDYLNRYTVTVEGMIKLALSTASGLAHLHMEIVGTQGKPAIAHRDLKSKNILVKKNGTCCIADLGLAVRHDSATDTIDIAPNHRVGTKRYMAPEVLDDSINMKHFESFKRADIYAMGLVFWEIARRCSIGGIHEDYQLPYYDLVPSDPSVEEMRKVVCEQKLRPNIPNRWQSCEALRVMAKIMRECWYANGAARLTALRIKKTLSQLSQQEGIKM
How it was run: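 Screen in primary rat cardiac fibroblasts: compounds at 50 µM or 10 µM given with 10 ng/mL TGFβ1 for 12 h. FN measured by Western blot with GAPDH loading control and densitometry. N=3 independent experiments.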

[2] = target: T1, TGF-beta receptor type-1 (Rattus norvegicus); experiment: Inhibition of TGFbeta1 receptor in TGFbeta1-stimulated Sprague-Dawley rat cardiac fibroblasts assessed as reduction in fibronectin expression at 10 uM measured after 12 hrs by Western blot analysis relative to control
How it was run: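 Primary rat cardiac fibroblasts (passages 2–4, 3×10^5 per well) treated with compound plus 10 ng/mL TGFβ1 for 12 h; tested at 2.5, 5 and 10 µM. Lysates run on 10% SDS-PAGE (30 µg protein), probed for FN, α-SMA and collagen I/III, and quantified by densitometry against GAPDH. N=3 independent experiments.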

[3] = target: T1, TGF-beta receptor type-1 (Rattus norvegicus); experiment: Inhibition of TGFbeta1 receptor in TGFbeta1-stimulated Sprague-Dawley rat cardiac fibroblasts assessed as reduction in collagen 1 expression at 2 mM measured after 12 hrs by Western blot analysis
[4] = target: T1, TGF-beta receptor type-1 (Rattus norvegicus); experiment: Inhibition of TGFbeta1 receptor in TGFbeta1-stimulated Sprague-Dawley rat cardiac fibroblasts assessed as reduction in collagen 3 expression at 2 mM measured after 12 hrs by Western blot analysis
[5] = target: T1, TGF-beta receptor type-1 (Rattus norvegicus); experiment: Inhibition of TGFbeta1 receptor in TGFbeta1-stimulated Sprague-Dawley rat cardiac fibroblasts assessed as reduction in fibronectin expression at 2 mM measured after 12 hrs by Western blot analysis
[6] = target: T1, TGF-beta receptor type-1 (Rattus norvegicus); experiment: Inhibition of TGFbeta1 receptor in TGFbeta1-stimulated Sprague-Dawley rat cardiac fibroblasts assessed as reduction in alpha-SMA expression at 2 mM measured after 12 hrs by Western blot analysis

| SMILES | fibronectin reduction (active/not active) [1] | fibronectin reduction verdict (active/not active) [2] | other results |
| --- | --- | --- | --- |
| C=C(C)[C@@H]1C/C=C(\C)[C@H](O)CCC2=C[C@@H]1OC2=O | Active | – | – |
| C=C1CC[C@@H](C(=C)C)[C@@H]2C=C(CC[C@H]1F)C(=O)O2 | Active | – | – |
| C=C(C)[C@@H]1C/C=C(\C)[C@H](OC(=O)c2cccs2)CCC2=C[C@@H]1OC2=O | Active | – | – |
| C=C(C)[C@@H]1C[C@@H](N2CCOCC2)/C(C)=C/CCC2=C[C@@H]1OC2=O | inactive | inactive | – |
| C=C(C)[C@@H]1C/C=C(\C)[C@H](O[N+](=O)[O-])CCC2=C[C@@H]1OC2=O | Active | – | – |
| C=C(C)[C@@H]1CC/C(C)=C/CC[C@@H](C(=O)OC)CC1=O | inactive | inactive | – |
| C=C(C)[C@@H]1C/C=C(\C)[C@H](OC(=O)c2cc(C(F)(F)F)cc(C(F)(F)F)c2)CCC2=C[C@@H]1OC2=O | Active | Active | – |
| C=C(C)[C@@H]1C/C=C(C)/C(=N\OC(=O)c2ccco2)CCC2=C[C@@H]1OC2=O | inactive | inactive | – |
| C=C(C)[C@@H]1C[C@@H](OCC)/C(C)=C/CCC2=C[C@@H]1OC2=O | inactive | inactive | – |
| C=C(C)[C@@H]1CC/C(C)=C/CCC2=C[C@@H]1OC2=O | Active | – | – |
| C=C(C)[C@@H]1CC[C@]2(C)O[C@@H]2CCC2=C[C@@H]1OC2=O | Active | – | – |
| C=C(C)[C@@H]1C/C=C(\C)[C@H](OC(C)=O)CCC2=C[C@@H]1OC2=O | Active | – | – |
| C=C(C)[C@@H]1C/C=C(\C)[C@H](F)CCC2=C[C@@H]1OC2=O | Active | – | – |
| C=C(C)[C@@H]1C[C@@H](OC=O)/C(C)=C/CCC2=C[C@@H]1OC2=O | inactive | inactive | – |
| C=C(C)[C@@H]1C/C=C(\C)[C@H](OC(=O)c2cccnc2Cl)CCC2=C[C@@H]1OC2=O | Active | Active | – |
| C=C(C)[C@@H]1C[C@@H](N2CCCCC2)/C(C)=C/CCC2=C[C@@H]1OC2=O | inactive | inactive | – |

| SMILES | fibronectin reduction (active/not active) [1] | fibronectin reduction verdict (active/not active) [2] | other results |
| --- | --- | --- | --- |
| C=C(C)[C@@H]1C/C=C(\C)[C@H](N=[N+]=[N-])CCC2=C[C@@H]1OC2=O | Active | – | – |
| O=C1CCC[C@@H]2[C@H]3CCC[N+]4([O-])CCC[C@@H](CN12)[C@@H]34 (stereo partly specified) | – | – | inhibition [3]: Active; inhibition [4]: Active; inhibition [5]: Active; inhibition [6]: Active |
| C=C(C)[C@@H]1C/C=C(\C)[C@H](OCC)CCC2=C[C@@H]1OC2=O | Active | – | – |
| C=C(C)[C@@H]1C[C@@H](N2CCCC2)/C(C)=C/CCC2=C[C@@H]1OC2=O | inactive | inactive | – |
| C=C(C)[C@@H]1C/C=C(\C)[C@@H](O)CCC2=C[C@@H]1OC2=O | Active | – | – |
| C=C(C)[C@@H]1C/C=C(C)/C(=N\OC(C)=O)CCC2=C[C@@H]1OC2=O | inactive | inactive | – |
| C=C(C)[C@@H]1C/C=C(\C)[C@H](Br)CCC2=C[C@@H]1OC2=O | Active | Active | – |
| C=C(C)[C@@H]1C/C=C(\C)[C@H](Cl)CCC2=C[C@@H]1OC2=O | Active | Active | – |
| C=C(C)[C@@H]1C/C=C(\C)[C@H](OC(=O)c2ccc([N+](=O)[O-])cc2)CCC2=C[C@@H]1OC2=O | Active | Active | – |
| C=C(C)[C@@H]1C[C@@H](OC)/C(C)=C/CCC2=C[C@@H]1OC2=O | inactive | inactive | – |
| C=C(C)[C@@H]1C/C=C(\C)[C@H](OC(=O)c2ccc(C(F)(F)F)cc2)CCC2=C[C@@H]1OC2=O | Active | – | – |
| C=C(C)[C@@H]1C[C@@H](OC(C)C)/C(C)=C/CCC2=C[C@@H]1OC2=O | inactive | inactive | – |
| C=C(C)[C@@H]1C[C@@H](O)/C(C)=C/CCC2=C[C@@H]1OC2=O | Active | Active | – |
| C=C(C)[C@@H]1C/C=C(\C)[C@H](OC)CCC2=C[C@@H]1OC2=O | Active | – | – |
| C=C(C)[C@@H]1CC/C(C)=C/CC[C@@H](C(=O)OCC)CC1=O | inactive | inactive | – |
